In ChEMBL document CHEMBL1155837 (Bioorg Med Chem Lett, 2008):

Columns and labels:
Human alphaherpesvirus 2 [1] = assay: Antiviral activity against acyclovir-sensitive HSV2 HG32 in african green monkey Vero cells assessed as inhibition of virus plaque formation; format: functional, organism-based; details: Human alphaherpesvirus 2, HG32, Vero
Outline: (§1)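 Vero cells were grown to density in DMEM with 10% fetal bovine serum, L-glutamine, penicillin and streptomycin, then preincubated 30 min with drug and kept in drug throughout. They were infected with 100 pfu per well, adsorbed 45 min and overlaid with 1.2% Avicel in DMEM. After 3 days, plaques were stained with crystal violet and counted.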

Human alphaherpesvirus 1 [2] = assay: Antiviral activity against HSV1 KOS in HEL cells assessed as inhibition of virus induced cytopathicity within 48 hrs; format: functional, organism-based; details: Human alphaherpesvirus 1, KOS
Outline: (§2)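 Confluent HEL fibroblast cultures were inoculated with 100 CCID50 of virus per well. After 1 h adsorption, residual virus was removed and cells were incubated with serial dilutions of compound.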

Human alphaherpesvirus 2 [3] = assay: Antiviral activity against acyclovir-resistant HSV2 ACR in african green monkey Vero cells assessed as inhibition of virus plaque formation; format: functional, organism-based; details: Human alphaherpesvirus 2, ACR; outline: as §1
Human alphaherpesvirus 3 [4] = assay: Antiviral activity against TK+ VZV OKA infected HEL cells assessed as reduction in virus plaque formation after 5 days; format: functional, organism-based; details: Human alphaherpesvirus 3, OKA, 120 h
Human alphaherpesvirus 3 [5] = assay: Antiviral activity against thymidine kinase deficient VZV 07/1 infected HEL cells assessed as reduction in virus plaque formation after 5 days; format: functional, organism-based; details: Human alphaherpesvirus 3, 07/1, HEL, 120 h
[6] = Cytotoxicity against HEL cells assessed as alteration of cell morphology; format: cell-based; details: human
Outline: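 In HEL cells, the MCC is the minimal compound concentration producing a microscopically visible change in cell morphology.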

Human alphaherpesvirus 3 [7] = assay: Antiviral activity against thymidine kinase deficient VZV YS/R infected HEL cells assessed as reduction in virus plaque formation after 5 days; format: functional, organism-based; details: Human alphaherpesvirus 3, YS/R, 120 h
Human alphaherpesvirus 2 [8] = assay: Antiviral activity against HSV2 G in HEL cells assessed as inhibition of virus induced cytopathicity within 48 hrs; format: functional, organism-based; details: Human alphaherpesvirus 2, strain G; outline: as §2
Human alphaherpesvirus 3 [9] = assay: Antiviral activity against TK+ VZV YS infected HEL cells assessed as reduction in virus plaque formation after 5 days; format: functional, organism-based; details: Human alphaherpesvirus 3, YS, 120 h
[10] = Cytotoxicity against HEL cells assessed as inhibition of cell proliferation; format: cell-based; details: human
Human alphaherpesvirus 1 [11] = assay: Antiviral activity against acyclovir-resistant and thymidine kinase deficient HSV1 KOS in HEL cells assessed as inhibition of virus induced cytopathicity within 48 hrs; format: functional, organism-based; details: Human alphaherpesvirus 1, KOS; outline: as §2
Human alphaherpesvirus 2 [12] = assay: Antiviral activity against HSV2; format: functional, organism-based

Row | SMILES | EC50 (Human alphaherpesvirus 2 [1]) [µM] | EC50 (Human alphaherpesvirus 1 [2]) [µM] | EC50 (Human alphaherpesvirus 2 [3]) [µM] | EC50 (Human alphaherpesvirus 3 [4]) [µM] | EC50 (Human alphaherpesvirus 3 [5]) [µM] | MCC [6] [µM] | EC50 (Human alphaherpesvirus 3 [7]) [µM] | EC50 (Human alphaherpesvirus 2 [8]) [µM] | EC50 (Human alphaherpesvirus 3 [9]) [µM] | CC50 [10] [µM] | EC50 (Human alphaherpesvirus 1 [11]) [µM] | EC50 (Human alphaherpesvirus 2 [12]) [µM]
1 | C[C@H](NP(=O)(OCCOCn1cnc2c(=O)[nH]c(N)nc21)Oc1ccccc1)C(=O)OCc1ccccc1 (some centres not stated) | 20.3 | 0.9 | 15.5 | 0.72 | 1.8 | > 50 | 0.59 | 1.4 | 1 | > 100 |  | 
2 | COC(=O)[C@H](C)NP(=O)(OCCOCn1cnc2c(=O)[nH]c(N)nc21)Oc1cccc2ccccc12 (some centres not stated) | 40.4 |  | 15 | 7.6 | 22 | > 50 | 6.1 |  | 10.9 | > 100 | 80 | 
3 | COC(=O)[C@H](C)NP(=O)(OCCOCn1cnc2c(=O)[nH]c(N)nc21)Oc1ccccc1 (some centres not stated) | 43.1 |  | 18.7 | 19 | 24 | > 100 | 16 | 15 | 20 | 162 | 80 | ≥ 100
4 | Nc1nc2c(ncn2COCCOP(=O)(N[C@@H](Cc2ccccc2)C(=O)OCc2ccccc2)Oc2ccccc2)c(=O)[nH]1 (some centres not stated) | 20.3 |  | 33.2 | 5.2 | 8.4 | > 50 | 10 | 8 | 6.6 | 86.9 | > 100 | 
5 | C[C@H](NP(=O)(OCCOCn1cnc2c(=O)[nH]c(N)nc21)Oc1cccc2ccccc12)C(=O)OCc1ccccc1 (some centres not stated) | 9.8 |  | 14.5 | 7.2 | 6.9 | > 50 |  |  | 3.3 | 20 | 11 | 
6 | Nc1nc2c(ncn2COCCO)c(=O)[nH]1 [ACYCLOVIR] | 6 |  | > 100 |  |  | > 250 |  |  |  | 1350 |  | 
